Data published in ChEMBL document CHEMBL1145984 (J Med Chem, 2003).

What follows are compounds tested against T1, Aminopeptidase N (Sus scrofa, UniProt P15145) (assay: Binding affinity towards aminopeptidase N (APN) from pig kidney).
T1 sequence (P15145 whole entry): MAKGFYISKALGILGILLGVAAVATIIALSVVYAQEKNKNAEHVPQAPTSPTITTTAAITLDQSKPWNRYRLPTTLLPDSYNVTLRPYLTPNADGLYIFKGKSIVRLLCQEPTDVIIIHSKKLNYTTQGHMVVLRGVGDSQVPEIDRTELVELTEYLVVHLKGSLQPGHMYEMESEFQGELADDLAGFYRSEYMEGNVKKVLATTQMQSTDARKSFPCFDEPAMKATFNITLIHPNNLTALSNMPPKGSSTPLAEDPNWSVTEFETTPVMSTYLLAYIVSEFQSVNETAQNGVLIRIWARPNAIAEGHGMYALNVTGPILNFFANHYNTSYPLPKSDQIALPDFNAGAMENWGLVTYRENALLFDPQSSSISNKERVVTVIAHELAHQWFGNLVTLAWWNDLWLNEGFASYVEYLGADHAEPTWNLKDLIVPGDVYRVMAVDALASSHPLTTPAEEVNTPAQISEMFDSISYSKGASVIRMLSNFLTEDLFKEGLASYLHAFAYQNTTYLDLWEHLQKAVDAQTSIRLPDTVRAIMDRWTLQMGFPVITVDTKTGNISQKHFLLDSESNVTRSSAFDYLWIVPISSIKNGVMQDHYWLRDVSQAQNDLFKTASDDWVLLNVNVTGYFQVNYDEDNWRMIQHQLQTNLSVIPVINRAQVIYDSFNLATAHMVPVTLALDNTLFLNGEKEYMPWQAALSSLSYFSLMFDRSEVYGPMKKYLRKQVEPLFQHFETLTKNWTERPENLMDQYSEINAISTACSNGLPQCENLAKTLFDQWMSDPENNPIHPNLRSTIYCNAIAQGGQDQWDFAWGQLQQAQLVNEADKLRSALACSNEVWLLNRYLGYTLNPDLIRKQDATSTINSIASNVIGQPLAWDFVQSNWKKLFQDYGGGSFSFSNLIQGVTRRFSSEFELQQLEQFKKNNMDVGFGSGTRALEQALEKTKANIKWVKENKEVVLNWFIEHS
Outline: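 Porcine kidney APN (lyophilized, diluted in 50 mM potassium phosphate pH 7.2; 4 µg/mL final), inhibitor preincubated 60 min at room temperature, inhibitor solutions adjusted to pH 7.5. L-leucine p-nitroanilide 0.05–0.6 mM final starts reaction; A405 followed 10 min at 25 °C. Ki from Lineweaver-Burk plots of initial linear velocities, 3–4 inhibitor concentrations, each measured twice.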

Structure (SMILES)	Ki [nM]
CC(C)CC(CP(=O)(O)C(N)CCc1ccccc1)C(=O)O (stereo unspecified)	1010
NC(CCc1ccccc1)P(=O)(O)CC(Cc1ccccc1)C(=O)O (stereo unspecified)	276
CC(C)CC(N)P(=O)(O)CCC(=O)O (stereo unspecified)	1410
NC(CCc1ccccc1)P(=O)(O)CC(Cc1ccc(O)cc1)C(=O)O (stereo unspecified)	36
CC(C)CC(N)P(=O)(O)O (stereo unspecified)	55000
CC(C)CC(CP(=O)(O)C(N)CC(C)C)C(=O)O (stereo in doubt; 27)	1020
